In ChEMBL document CHEMBL2390928:

Legend:
SK-OV-3 [1] = experiment: Cytotoxicity against human SKOV3 cells assessed as growth inhibition after 48 hrs by SRB assay; type: functional, cell-based; details: SK-OV-3, 48 h
[2] = Ratio of EC50 for induction of microtubule depolymerization in rat A10 cells to IC50 for human MDA-MB-435 cells
Procedure, shortened: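 This ratio divides the A-10 EC50 by the MDA-MB-435 melanoma IC50. […] The IC50 is from the sulforhodamine B proliferation assay, 3–5 independent experiments.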

[3] = Induction of interphase microtubule depolymerization in rat A10 cells after 18 to 24 hrs by indirect immunofluorescence assay; type: cell-based
Procedure, shortened: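 Rat aortic smooth muscle A-10 cells are treated for 18 h, fixed in cold methanol, and stained for microtubules with a β-tubulin antibody by indirect immunofluorescence. […] It is computed per experiment over a wide concentration range, from at least 3 independent experiments, and reported as mean ± SD.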

MDA-MB-435 = experiment: Cytotoxicity against human MDA-MB-435 cells assessed as growth inhibition after 48 hrs by SRB assay; type: functional, cell-based; details: MDA-MB-435, 48 h
Bos taurus = species on record: Bos taurus; experiment: Displacement of [3H]-colchicine from bovine brain tubulin at 5 uM after 10 mins relative to control
Procedure, shortened: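 Electrophoretically homogeneous bovine brain tubulin, 1.0 µM, incubated 10 min at 37 °C with 5.0 µM [3H]colchicine and 5.0 µM inhibitor; colchicine binding inhibition expressed as percent ± SD.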

[4] = Inhibition of bovine brain tubulin assembly after 20 mins by spectrophotometric analysis; parameters: species or system Bos taurus
Procedure, shortened: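 Electrophoretically homogeneous bovine brain tubulin is used at 10 µM (1.0 mg/mL) with varying inhibitor concentrations. After 15 min preincubation at 30 °C, 0.4 mM GTP is added.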

HeLa [5] = experiment: Resistance ratio of IC50 for human HeLa cells expressing beta-3 tubulin to IC50 for human HeLa cells; type: functional
Procedure, shortened: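 HeLa WT βIII cells are HeLa cells transfected with the βIII-tubulin gene. IC50 in this line and in parental HeLa is taken from the sulforhodamine B assay (3–5 independent experiments). Rr is the βIII-line IC50 divided by the parental HeLa IC50.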

HeLa [6] = experiment: Cytotoxicity against human HeLa cells assessed as growth inhibition after 48 hrs by SRB assay; type: functional, cell-based
SK-OV-3 [7] = experiment: Resistance ratio of IC50 for human SKOV3 cells expressing MDR1 to IC50 for human SKOV3 cells; type: functional
Procedure, shortened: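 Relative resistance (Rr) is the IC50 in Pgp-expressing SK-OV-3 MDR-1-6/6 cells divided by the IC50 in parental SK-OV-3 cells.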

Compound	IC50 (SK-OV-3 [1])	Ratio [2]	EC50 [3]	IC50 (MDA-MB-435)	inhibition (Bos taurus)	IC50 [4]	Ratio IC50 (HeLa [5])	IC50 (HeLa [6])	Ratio IC50 (SK-OV-3 [7])
CC(=O)O[C@H]1C(=O)[C@@]2(C)[C@H]([C@H](OC(=O)c3ccccc3)[C@]3(O)C[C@H](OC(=O)[C@H](O)[C@@H](NC(=O)c4ccccc4)c4ccccc4)C(C)=C1C3(C)C)[C@]1(OC(C)=O)CO[C@@H]1C[C@@H]2O [PACLITAXEL]	4.4 nM	–	–	–	–	–	–	–	–
CCOc1ccc(N(C)c2nc(N)nc3[nH]c4ccccc4c23)cc1	23 nM	6.5	83 nM	14.4 nM	82%	1700 nM	0.8	23.1 nM	1.3
CCN(c1ccc(OC)cc1)c1nc(N)nc2[nH]c3ccccc3c12	53 nM	8.4	198 nM	23.5 nM	76%	1700 nM	1.4	32.8 nM	1.4
